Values after ≈ are worked out from the molar mass of the structure shown.

T2 sequence (P11712 whole entry): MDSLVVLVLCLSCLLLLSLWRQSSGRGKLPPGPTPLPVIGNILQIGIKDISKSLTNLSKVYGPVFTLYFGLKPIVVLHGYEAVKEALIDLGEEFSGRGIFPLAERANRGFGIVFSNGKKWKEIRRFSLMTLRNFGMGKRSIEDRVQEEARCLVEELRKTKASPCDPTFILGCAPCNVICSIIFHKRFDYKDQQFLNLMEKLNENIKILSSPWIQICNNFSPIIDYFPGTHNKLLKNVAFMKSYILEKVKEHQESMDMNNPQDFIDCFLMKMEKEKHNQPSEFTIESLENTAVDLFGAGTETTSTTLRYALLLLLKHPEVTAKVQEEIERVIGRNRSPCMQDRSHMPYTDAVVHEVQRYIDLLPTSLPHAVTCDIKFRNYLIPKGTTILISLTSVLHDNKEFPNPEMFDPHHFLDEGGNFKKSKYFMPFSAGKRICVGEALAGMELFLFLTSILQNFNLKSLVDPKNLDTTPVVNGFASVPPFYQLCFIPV

The first data set deals with T1, Arachidonate 5-lipoxygenase-activating protein (Homo sapiens, UniProt P20292).
T1 sequence (P20292 whole entry): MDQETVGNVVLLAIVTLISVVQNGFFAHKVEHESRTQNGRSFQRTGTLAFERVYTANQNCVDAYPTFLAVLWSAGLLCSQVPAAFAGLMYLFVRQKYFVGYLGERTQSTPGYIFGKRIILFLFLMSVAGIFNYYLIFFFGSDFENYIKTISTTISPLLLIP
The data set is described as follows: Displacement of [125I]-L-691831 from human FLAP expressed in insect SF9 cell membranes after 2 hrs by Topcount analysis.
Conditions: not given; call rule not given here
(In a radioligand displacement assay an active substance lowers the binding of a labelled ligand.)
Regarding `Cn1cc(-c2nc(Cc3ccc(-c4cnc(N)nc4)cc3)no2)cn1`, the IC50 is > 1 µM.

With `CNc1ncc(-c2ccc([C@](C)(c3noc(-c4cnn(CC(=O)N(C)C)c4)n3)C3CC3)cc2)cn1`, the IC50 was 0.0029 µM.

On to `Nc1ncc(-c2ccc(C3(c4noc(-c5cnn(CC(=O)O)c5)n4)CCC3)cc2)cn1`, for which the IC50 is 0.018 µM.

`CC(C)(O)Cn1cc(-c2nc([C@@](C)(c3ccc(-c4cnc(N)nc4)cc3)C3CC3)no2)cn1` gave an IC50 of 0.0021 µM.

For `CC(C)Nc1ncc(-c2ccc([C@](C)(c3noc(-c4cnn(CC(=O)N(C)C)c4)n3)C3CC3)cc2)cn1`, the IC50 was > 1 µM.

In the case of `CN(C)C(=O)Cn1cc(-c2nc(C3(c4ccc(-c5cnc(N)nc5)cc4)CCC3)no2)cn1`, the IC50 was determined as 0.0036 µM.

The next data set deals with T1, Arachidonate 5-lipoxygenase-activating protein. The data set is described as follows: Inhibition of FLAP in calcimycin-stimulated human whole blood assessed as inhibition of LTB4 synthesis preincubated for 15 mins followed by calcimycin stimulation measured after 30 mins.
Conditions: not given
The method, boiled down:
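Heparinized human volunteer blood preincubated with compound 15 min at 37 °C, 5 % CO2; calcimycin 100 µM final, 30 min at 37 °C; spun 2000 rpm 5 min at 4 °C. Supernatant LTB4 measured by HTRF competition (LTB4-XL665 plus anti-LTB4 cryptate, 2 h room temperature). Geometric mean (n ≥ 3) of duplicate 10-point curves.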
Take `CCNc1nc(C2(c3ccc(-c4cnc(N)nc4)cc3)CCC2)no1`: the half-maximal inhibitory concentration (IC50) came to 0.46 µM.

Consider `Nc1ncc(-c2ccc(C3(c4noc(-c5cscn5)n4)CCC3)cc2)cn1`, for which the IC50 worked out at 0.2 µM.

For the compound `CC(C)C(C)(c1ccc(-c2cnc(N)nc2)cc1)c1noc(-c2cnn(C)c2)n1` (racemic), the IC50 is 0.046 µM.

Take `Cn1cc(-c2nc(Cc3ccc(-c4cnc(N)nc4)cc3)no2)cn1`: the IC50 is > 5 µM.

Regarding `CN(C)CCn1cc(-c2nc([C@@](C)(c3ccc(-c4cnc(N)nc4)cc3)C3CC3)no2)cn1`, the IC50 was determined as 0.014 µM.

Take `Nc1ncc(-c2ccc(C3(c4noc(-c5cccnn5)n4)CCC3)cc2)cn1`: the IC50 turned out to be 0.4 µM.

Take `Nc1ncc(-c2ccc(C3(c4noc(-c5ccc[nH]c5=O)n4)CCC3)cc2)cn1`: the half-inhibitory concentration (IC50) was > 5 µM.

In the case of `Nc1ncc(-c2ccc(C3(c4noc(-c5c[nH]nn5)n4)CCC3)cc2)cn1`, the IC50 was 2.1 µM.

For the compound `Cn1cc(-c2nc([C@](C)(c3ccc(-c4cnc(N)nc4)cc3)C3CCC3)no2)cn1`, the IC50 is 3.2 µM.

Regarding `CCNc1ncc(-c2ccc(C(C)(c3noc(-c4cnn(CC(=O)N(C)C)c4)n3)C3CC3)cc2)cn1` (racemic), the half-inhibitory concentration (IC50) was 1 µM.

As to `CNc1ncc(-c2ccc([C@](C)(c3noc(-c4cnn(CC(=O)N(C)C)c4)n3)C3CC3)cc2)cn1`, the IC50 is 0.03 µM.

For `Nc1ncc(-c2ccc(C3(c4noc(-c5ccncn5)n4)CCC3)cc2)cn1`, the concentration for half-maximal inhibition (IC50) came to 0.82 µM.

Consider `Cn1cc(-c2nc([C@@](C)(c3ccc(-c4cnc(N)nc4)cc3)C3CCC3)no2)cn1`, for which the IC50 was 0.091 µM.

Take `Nc1ncc(-c2ccc(C3(c4noc(-c5cccnc5)n4)CCC3)cc2)cn1`: the IC50 turned out to be 0.25 µM.

With `Cn1cc(-c2nc(C3(c4ccc(-c5cnc(N)nc5)cc4)CC3)no2)cn1`, the 50% inhibitory concentration (IC50) turned out to be 2.2 µM.

On to `NCCn1cc(-c2nc(C3(c4ccc(-c5cnc(N)nc5)cc4)CCC3)no2)cn1`, for which the 50% inhibitory concentration (IC50) turned out to be 0.24 µM.

In the case of `Nc1ncc(-c2ccc(C3(c4noc(-c5cc[nH]n5)n4)CCC3)cc2)cn1`, the IC50 was 0.16 µM.

`Nc1ncc(-c2ccc(C3(c4noc(-c5cnn(CC(=O)O)c5)n4)CCC3)cc2)cn1`: the IC50 is > 5 µM.

For the compound `CC(C)(O)Cn1cc(-c2nc([C@@](C)(c3ccc(-c4cnc(N)nc4)cc3)C3CC3)no2)cn1`, the IC50 stood at 0.02 µM.

Take `CC(C)Nc1ncc(-c2ccc([C@](C)(c3noc(-c4cnn(CC(=O)N(C)C)c4)n3)C3CC3)cc2)cn1`: the concentration for half-maximal inhibition (IC50) was > 50 µM.

`CN(C)C(=O)Cn1cc(-c2nc(C3(c4ccc(-c5cnc(N)nc5)cc4)CCC3)no2)cn1`: the IC50 turned out to be 0.081 µM.

The target of a further data set is Cytochrome P450 3A4 (Homo sapiens, UniProt P08684). The data set is described as follows: Inhibition of CYP3A4 in human liver microsomes using midazolam as substrate preincubated for 10 mins followed by NADPH addition measured after 6 mins. Type of data set: ADME.
Chain of Cytochrome P450 3A4 (P08684 whole entry): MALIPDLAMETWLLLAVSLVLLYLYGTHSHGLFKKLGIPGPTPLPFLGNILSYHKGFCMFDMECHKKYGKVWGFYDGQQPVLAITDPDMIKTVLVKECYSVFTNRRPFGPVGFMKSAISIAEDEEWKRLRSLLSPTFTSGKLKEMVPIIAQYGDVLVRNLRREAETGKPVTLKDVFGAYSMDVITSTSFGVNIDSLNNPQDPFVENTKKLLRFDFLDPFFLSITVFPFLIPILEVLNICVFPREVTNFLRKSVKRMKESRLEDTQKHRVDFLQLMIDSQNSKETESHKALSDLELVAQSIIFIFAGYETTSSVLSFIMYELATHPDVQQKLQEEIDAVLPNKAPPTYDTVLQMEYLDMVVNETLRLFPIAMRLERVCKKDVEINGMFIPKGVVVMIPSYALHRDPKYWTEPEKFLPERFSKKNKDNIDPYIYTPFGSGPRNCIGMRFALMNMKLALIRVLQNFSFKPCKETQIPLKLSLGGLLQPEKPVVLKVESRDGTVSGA
Conditions: not given
In short, it runs like this:
(§1)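 Human liver microsomes (0.05 mg/mL protein) with cocktail substrates: 4 µM diclofenac (2C9), 3 µM dextromethorphan (2D6), 2.5 µM midazolam (3A4). Compound in 0.1 M potassium phosphate pH 7.4 preincubated 10 min at 37 °C; NADPH added, reaction 6 min at 37 °C.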
On the technique in general: Liver microsomes are a subcellular fraction often used to study metabolism.
On to `CN(C)CCn1cc(-c2nc([C@@](C)(c3ccc(-c4cnc(N)nc4)cc3)C3CC3)no2)cn1`, for which the IC50 is > 30 µM.

On to `CC(C)(O)Cn1cc(-c2nc([C@@](C)(c3ccc(-c4cnc(N)nc4)cc3)C3CC3)no2)cn1`, for which the half-maximal inhibitory concentration (IC50) was > 30 µM.

The next data set has as its target T2, Cytochrome P450 2C9 (Homo sapiens, UniProt P11712). The data set is described as follows: Inhibition of CYP2C9 in human liver microsomes using dichlofenac as substrate at 30 uM preincubated for 10 mins followed by NADPH addition measured after 6 mins. Type of data set: ADME. As to conditions: 0.1 h.
For `CN(C)C(=O)Cn1cc(-c2nc(C3(c4ccc(-c5cnc(N)nc5)cc4)CCC3)no2)cn1`, the “inhibition (INH)” value was “Not Active”.

Tested on in a further data set: not listed separately
The data set can be described thus: Aqueous equilibrium solubility of the compound in crystalline form in citric acid/disodium phosphate buffer at pH 6.8 after 24 hrs of rotation by HPLC analysis. It counts as physicochemical.
Conditions: not given
The method, boiled down: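 Saturated solution of crystalline material in citric acid/disodium phosphate buffer pH 6.8 rotated 24 h; after centrifugation and filtration, dissolved concentration measured by HPLC.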
For the compound `CN(C)CCn1cc(-c2nc([C@@](C)(c3ccc(-c4cnc(N)nc4)cc3)C3CC3)no2)cn1`, the thermodynamic solubility at 24 h is > 1100 µg/mL.

`CC(C)(O)Cn1cc(-c2nc([C@@](C)(c3ccc(-c4cnc(N)nc4)cc3)C3CC3)no2)cn1`: the thermodynamic solubility at 24 h amounted to 32 µg/mL (≈ 71.8 µM).

On to `CN(C)C(=O)Cn1cc(-c2nc(C3(c4ccc(-c5cnc(N)nc5)cc4)CCC3)no2)cn1`, for which the thermodynamic solubility at 24 h came out at 20 µg/mL (≈ 45 µM).

Tested on in another data set: not listed separately
The data set can be described thus: Metabolic stability in human liver microsomes at 1 uM preincubated for 10 mins followed by NADPH addition measured over 60 mins by LC/MS analysis relative to hepatic blood flow. As to conditions: read-out: Stability. It counts as ADME. The method, boiled down:
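Human liver microsomes (1 mg/mL protein) with test compound at 1 µM, preincubated 10 min at 37 °C before adding NADPH. Remaining compound followed over a 0–60 min time course, as duplicate 8-timepoint curves. The slope of ln(% remaining) against time gives clearance, expressed as percent of hepatic blood flow.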
As for `CN(C)CCn1cc(-c2nc([C@@](C)(c3ccc(-c4cnc(N)nc4)cc3)C3CC3)no2)cn1`, the hepatic extraction ratio at 1 h, 1 µM is 0.4.

As to `CC(C)(O)Cn1cc(-c2nc([C@@](C)(c3ccc(-c4cnc(N)nc4)cc3)C3CC3)no2)cn1`, the hepatic extraction ratio at 1 h, 1 µM was determined as 0.24.

Another data set deals with T3, Arachidonate 5-lipoxygenase-activating protein (Mus musculus, UniProt P30355).
T3 sequence (P30355 whole entry): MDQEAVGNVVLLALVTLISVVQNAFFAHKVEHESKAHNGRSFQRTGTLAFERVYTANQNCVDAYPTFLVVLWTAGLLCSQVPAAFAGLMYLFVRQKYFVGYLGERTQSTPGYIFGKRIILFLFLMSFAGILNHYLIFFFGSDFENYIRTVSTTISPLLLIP
The data set is described as follows: Inhibition of FLAP in calcimycin-stimulated mouse whole blood assessed as inhibition of LTB4 synthesis preincubated for 15 mins followed by calcimycin stimulation measured after 30 mins.
Conditions: not given
The method, boiled down:
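Mouse whole blood run by the same protocol as the human whole blood LTB4 assay (compound 15 min at 37 °C, 100 µM final calcimycin 30 min, HTRF LTB4 read-out). Geometric mean (n ≥ 3) of duplicate 8-point curves.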
As to `CC(C)(O)Cn1cc(-c2nc([C@@](C)(c3ccc(-c4cnc(N)nc4)cc3)C3CC3)no2)cn1`, the 50% inhibitory concentration (IC50) stood at 1.5 µM.

The target in the next data set is hERG (KCNH2) (Homo sapiens, UniProt Q12809). The data set can be described thus: Inhibition of human ERG expressed in HEK293 cells assessed as change in tail current at 11 uM by manual patch clamp assay relative to control. It counts as cell-based. As to conditions: HEK293 cells that express hERG. The method, boiled down: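 Whole-cell manual patch clamp on HEK293 cells stably expressing human ERG, at room temperature (20-22 °C) in a perfusion chamber. Change in hERG tail current amplitude during the hyperpolarizing step measured with escalating compound concentrations.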
Chain of hERG (KCNH2) (Q12809 whole entry, the tested form may be a part): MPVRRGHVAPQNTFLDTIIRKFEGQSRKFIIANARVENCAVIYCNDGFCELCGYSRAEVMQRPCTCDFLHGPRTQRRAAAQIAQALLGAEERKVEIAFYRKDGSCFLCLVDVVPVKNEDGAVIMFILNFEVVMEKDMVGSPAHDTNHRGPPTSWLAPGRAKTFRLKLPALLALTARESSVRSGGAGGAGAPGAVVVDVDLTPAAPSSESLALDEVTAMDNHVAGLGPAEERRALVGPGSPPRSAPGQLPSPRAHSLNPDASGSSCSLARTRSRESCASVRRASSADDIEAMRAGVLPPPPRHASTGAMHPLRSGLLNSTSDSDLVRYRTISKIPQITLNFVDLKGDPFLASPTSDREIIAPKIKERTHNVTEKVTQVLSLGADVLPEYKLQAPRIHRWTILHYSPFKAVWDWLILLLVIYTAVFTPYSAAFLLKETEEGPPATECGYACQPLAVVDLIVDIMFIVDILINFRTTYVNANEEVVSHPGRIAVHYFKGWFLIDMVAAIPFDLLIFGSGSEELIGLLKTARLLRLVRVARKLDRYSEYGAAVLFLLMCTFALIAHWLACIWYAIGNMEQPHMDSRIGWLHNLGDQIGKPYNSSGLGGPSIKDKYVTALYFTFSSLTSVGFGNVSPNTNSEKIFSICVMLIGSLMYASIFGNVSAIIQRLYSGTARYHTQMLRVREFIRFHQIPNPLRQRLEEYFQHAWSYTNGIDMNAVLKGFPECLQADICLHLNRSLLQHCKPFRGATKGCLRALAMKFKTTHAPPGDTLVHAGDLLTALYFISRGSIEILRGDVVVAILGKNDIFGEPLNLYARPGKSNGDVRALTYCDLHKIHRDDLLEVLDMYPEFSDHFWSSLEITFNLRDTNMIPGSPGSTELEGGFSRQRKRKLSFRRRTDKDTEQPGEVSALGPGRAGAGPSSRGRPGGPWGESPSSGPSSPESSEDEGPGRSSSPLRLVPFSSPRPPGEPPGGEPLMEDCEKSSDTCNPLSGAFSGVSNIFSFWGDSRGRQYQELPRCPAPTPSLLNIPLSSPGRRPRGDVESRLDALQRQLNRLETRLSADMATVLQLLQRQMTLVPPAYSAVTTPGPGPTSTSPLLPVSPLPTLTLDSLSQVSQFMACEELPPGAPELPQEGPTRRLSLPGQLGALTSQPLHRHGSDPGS
In the case of `CN(C)CCn1cc(-c2nc([C@@](C)(c3ccc(-c4cnc(N)nc4)cc3)C3CC3)no2)cn1`, the inhibition at 11 µM is 31%.

Turning to `CC(C)(O)Cn1cc(-c2nc([C@@](C)(c3ccc(-c4cnc(N)nc4)cc3)C3CC3)no2)cn1`, the inhibition at 11 µM was determined as 16%.

In the next data set the target is T4, Cytochrome P450 2D6 (Homo sapiens, UniProt P10635). The data set is described as follows: Inhibition of CYP2D6 in human liver microsomes using dextromethorphan as substrate at 30 uM preincubated for 10 mins followed by NADPH addition measured after 6 mins. Type of data set: ADME. The note with it: 0.1 h.
T4 sequence (P10635 whole entry): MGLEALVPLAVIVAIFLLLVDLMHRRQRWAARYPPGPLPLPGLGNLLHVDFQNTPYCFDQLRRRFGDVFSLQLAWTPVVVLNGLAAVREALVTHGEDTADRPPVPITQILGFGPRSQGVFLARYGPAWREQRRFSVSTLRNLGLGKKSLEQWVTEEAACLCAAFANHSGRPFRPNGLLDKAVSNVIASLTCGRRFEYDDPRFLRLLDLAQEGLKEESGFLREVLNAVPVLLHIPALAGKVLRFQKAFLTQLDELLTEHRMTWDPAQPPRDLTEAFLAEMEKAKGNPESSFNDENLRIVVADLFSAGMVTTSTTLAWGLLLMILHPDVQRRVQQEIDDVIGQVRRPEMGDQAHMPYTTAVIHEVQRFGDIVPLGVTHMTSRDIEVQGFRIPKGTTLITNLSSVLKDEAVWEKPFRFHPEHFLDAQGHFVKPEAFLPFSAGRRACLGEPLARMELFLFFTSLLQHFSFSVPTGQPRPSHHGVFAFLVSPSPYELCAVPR
As to `CN(C)C(=O)Cn1cc(-c2nc(C3(c4ccc(-c5cnc(N)nc5)cc4)CCC3)no2)cn1`, the “inhibition (INH)” value is recorded as “Not Active”.

The target in the next data set is T4, Cytochrome P450 2D6. The data set can be described thus: Inhibition of CYP2D6 in human liver microsomes using dextromethorphan as substrate preincubated for 10 mins followed by NADPH addition measured after 6 mins.
Conditions: not given
Type of data set: ADME. In short, it runs like this: as §1
The compound `CN(C)CCn1cc(-c2nc([C@@](C)(c3ccc(-c4cnc(N)nc4)cc3)C3CC3)no2)cn1` registered an IC50 of 10 µM.

For the compound `CC(C)(O)Cn1cc(-c2nc([C@@](C)(c3ccc(-c4cnc(N)nc4)cc3)C3CC3)no2)cn1`, the IC50 was > 30 µM.

The next data set addresses T2, Cytochrome P450 2C9. The data set is described as follows: Inhibition of CYP2C9 in human liver microsomes using dichlofenac as substrate preincubated for 10 mins followed by NADPH addition measured after 6 mins.
Conditions: not given
It counts as ADME. The method, boiled down:
as §1
In the case of `CN(C)CCn1cc(-c2nc([C@@](C)(c3ccc(-c4cnc(N)nc4)cc3)C3CC3)no2)cn1`, the half-maximal inhibitory concentration (IC50) is > 30 µM.

Regarding `CC(C)(O)Cn1cc(-c2nc([C@@](C)(c3ccc(-c4cnc(N)nc4)cc3)C3CC3)no2)cn1`, half-maximal inhibition (IC50) required 4 µM.

For orientation: IC50 means the concentration that inhibits the measured activity by half. Usually solubility (thermodynamic) stands for solubility found after equilibrating the solid with the medium. As a reminder, the inhibition is the change of the read-out against control, counted positive when it falls.

These data come from ChEMBL document CHEMBL3414472, “Synthesis, SAR, and series evolution of novel oxadiazole-containing 5-lipoxygenase activating protein inhibitors: discovery of 2-[4-(3-{(r)-1-[4-(2-amino-pyrimidin-5-yl)-phenyl]-1-cyclopropyl-ethyl}-[1,2,4]oxadiazol-5-yl)-pyrazol-1-yl]-N,N-dimethyl-acetamide (BI 665915)” (J Med Chem, 2015).
